Measured values published in ChEMBL document CHEMBL4152256, “Structure-activity relationship of new antimalarial 1-aryl-3-susbtituted propanol derivatives: Synthesis, preliminary toxicity profiling, parasite life cycle stage studies, target exploration, and targeted delivery” (Eur J Med Chem, 2018).

Key:
[1] = Genotoxicity in Salmonella typhimurium TA1535 harboring pSK1002 assessed as survival at 0.063 mg/ml in absence of Sprague-Dawley rat liver S9 fraction after by SOS/umu assay relative to control; assay type: toxicity, organism-based; details: salmonella enterica subsp. enterica serovar typhimurium, read-out: Survival
[2] = Genotoxicity in Salmonella typhimurium TA1535 harboring pSK1002 assessed as umu gene induction at 0.002 mg/ml in absence of Sprague-Dawley rat liver S9 fraction after by SOS/umu assay relative to control; assay type: toxicity, organism-based; details: salmonella enterica subsp. enterica serovar typhimurium, read-out: FC
[3] = Genotoxicity in Salmonella typhimurium TA1535 harboring pSK1002 assessed as survival at 0.001 mg/ml in absence of Sprague-Dawley rat liver S9 fraction after by SOS/umu assay relative to control; assay type: toxicity, organism-based; details: salmonella enterica subsp. enterica serovar typhimurium, read-out: Survival
Plasmodium falciparum [4] = test: Antiplasmodial activity against multidrug-resistant Plasmodium falciparum FCR-3 by [3H]-hypoxanthine incorporation assay; assay type: functional, organism-based, FCR-3/Gambia
Outline: (§1)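 Blood-stage P. falciparum 3D7 and FCR-3 were tested by a modified [3H]-hypoxanthine incorporation assay. Chloroquine was the reference in all runs.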

[5] = Genotoxicity in Salmonella typhimurium TA1535 harboring pSK1002 assessed as survival at 0.008 mg/ml in absence of Sprague-Dawley rat liver S9 fraction after by SOS/umu assay relative to control; assay type: toxicity, organism-based; details: salmonella enterica subsp. enterica serovar typhimurium, read-out: Survival
[6] = Genotoxicity in Salmonella typhimurium TA1535 harboring pSK1002 assessed as umu gene induction at 0.016 mg/ml in presence of Sprague-Dawley rat liver S9 fraction after by SOS/umu assay relative to control; assay type: toxicity, organism-based; details: salmonella enterica subsp. enterica serovar typhimurium, read-out: FC
[7] = Genotoxicity in Salmonella typhimurium TA1535 harboring pSK1002 assessed as umu gene induction at 0.125 mg/ml in absence of Sprague-Dawley rat liver S9 fraction after by SOS/umu assay relative to control; assay type: toxicity, organism-based; details: salmonella enterica subsp. enterica serovar typhimurium, read-out: FC
[8] = Genotoxicity in Salmonella typhimurium TA1535 harboring pSK1002 assessed as survival at 0.004 mg/ml in absence of Sprague-Dawley rat liver S9 fraction after by SOS/umu assay relative to control; assay type: toxicity, organism-based; details: salmonella enterica subsp. enterica serovar typhimurium, read-out: Survival
[9] = Genotoxicity in Salmonella typhimurium TA1535 harboring pSK1002 assessed as survival at 0.016 mg/ml in absence of Sprague-Dawley rat liver S9 fraction after by SOS/umu assay relative to control; assay type: toxicity, organism-based; details: salmonella enterica subsp. enterica serovar typhimurium, read-out: Survival
[10] = Genotoxicity in Salmonella typhimurium TA1535 harboring pSK1002 assessed as umu gene induction at 0.063 mg/ml in absence of Sprague-Dawley rat liver S9 fraction after by SOS/umu assay relative to control; assay type: toxicity, organism-based; details: salmonella enterica subsp. enterica serovar typhimurium, read-out: FC
[11] = Genotoxicity in Salmonella typhimurium TA1535 harboring pSK1002 assessed as survival at 0.016 mg/ml in presence of Sprague-Dawley rat liver S9 fraction after by SOS/umu assay relative to control; assay type: toxicity, organism-based; details: salmonella enterica subsp. enterica serovar typhimurium, read-out: Survival
[12] = Genotoxicity in Salmonella typhimurium TA1535 harboring pSK1002 assessed as survival at 0.125 mg/ml in absence of Sprague-Dawley rat liver S9 fraction after by SOS/umu assay relative to control; assay type: toxicity, organism-based; details: salmonella enterica subsp. enterica serovar typhimurium, read-out: Survival
[13] = Genotoxicity in Salmonella typhimurium TA1535 harboring pSK1002 assessed as umu gene induction at 0.016 mg/ml in absence of Sprague-Dawley rat liver S9 fraction after by SOS/umu assay relative to control; assay type: toxicity, organism-based; details: salmonella enterica subsp. enterica serovar typhimurium, read-out: FC
[14] = Genotoxicity in Salmonella typhimurium TA1535 harboring pSK1002 assessed as umu gene induction at 0.063 mg/ml in presence of Sprague-Dawley rat liver S9 fraction after by SOS/umu assay relative to control; assay type: toxicity, organism-based; details: salmonella enterica subsp. enterica serovar typhimurium, read-out: FC
[15] = Cytotoxicity against human HepG2A16 cells by MTT assay; assay type: cell-based
Outline: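 MTT viability assay on HepG2-A16 cells, giving CC50 values.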

[16] = Genotoxicity in Salmonella typhimurium TA1535 harboring pSK1002 assessed as umu gene induction at 0.004 mg/ml in absence of Sprague-Dawley rat liver S9 fraction after by SOS/umu assay relative to control; assay type: toxicity, organism-based; details: salmonella enterica subsp. enterica serovar typhimurium, read-out: FC
[17] = Selectivity index, ratio of CC50 for human HepG2A16 cells by MTT assay to IC50 for multidrug-resistant Plasmodium falciparum FCR-3; assay type: toxicity; details: for selectivity ratio: HepG2A16 cells, read-out: Ratio CC50/IC50
Outline: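 HepG2-A16 human hepatoma cells were tested by MTT viability assay to give CC50. Blood-stage activity was measured against the multidrug-resistant P. falciparum FCR-3 strain by [3H]-hypoxanthine incorporation to give IC50. SI = CC50 HepG2 / FCR-3 IC50.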

[18] = Genotoxicity in Salmonella typhimurium TA1535 harboring pSK1002 assessed as survival at 0.002 mg/ml in presence of Sprague-Dawley rat liver S9 fraction after by SOS/umu assay relative to control; assay type: toxicity, organism-based; details: salmonella enterica subsp. enterica serovar typhimurium, read-out: Survival
[19] = Genotoxicity in Salmonella typhimurium TA1535 harboring pSK1002 assessed as umu gene induction at 0.001 mg/ml in presence of Sprague-Dawley rat liver S9 fraction after by SOS/umu assay relative to control; assay type: toxicity, organism-based; details: salmonella enterica subsp. enterica serovar typhimurium, read-out: FC
[20] = Genotoxicity in Salmonella typhimurium TA1535 harboring pSK1002 assessed as umu gene induction at 0.031 mg/ml in presence of Sprague-Dawley rat liver S9 fraction after by SOS/umu assay relative to control; assay type: toxicity, organism-based; details: salmonella enterica subsp. enterica serovar typhimurium, read-out: FC
[21] = Genotoxicity in Salmonella typhimurium TA1535 harboring pSK1002 assessed as survival at 0.008 mg/ml in presence of Sprague-Dawley rat liver S9 fraction after by SOS/umu assay relative to control; assay type: toxicity, organism-based; details: salmonella enterica subsp. enterica serovar typhimurium, read-out: Survival
[22] = Genotoxicity in Salmonella typhimurium TA1535 harboring pSK1002 assessed as survival at 0.063 mg/ml in presence of Sprague-Dawley rat liver S9 fraction after by SOS/umu assay relative to control; assay type: toxicity, organism-based; details: salmonella enterica subsp. enterica serovar typhimurium, read-out: Survival
[23] = Genotoxicity in Salmonella typhimurium TA1535 harboring pSK1002 assessed as survival at 0.125 mg/ml in presence of Sprague-Dawley rat liver S9 fraction after by SOS/umu assay relative to control; assay type: toxicity, organism-based; details: salmonella enterica subsp. enterica serovar typhimurium, read-out: Survival
[24] = Genotoxicity in Salmonella typhimurium TA1535 harboring pSK1002 assessed as survival at 0.031 mg/ml in absence of Sprague-Dawley rat liver S9 fraction after by SOS/umu assay relative to control; assay type: toxicity, organism-based; details: salmonella enterica subsp. enterica serovar typhimurium, read-out: Survival
[25] = Genotoxicity in Salmonella typhimurium TA1535 harboring pSK1002 assessed as umu gene induction at 0.008 mg/ml in absence of Sprague-Dawley rat liver S9 fraction after by SOS/umu assay relative to control; assay type: toxicity, organism-based; details: salmonella enterica subsp. enterica serovar typhimurium, read-out: FC
[26] = Genotoxicity in Salmonella typhimurium TA1535 harboring pSK1002 assessed as umu gene induction at 0.002 mg/ml in presence of Sprague-Dawley rat liver S9 fraction after by SOS/umu assay relative to control; assay type: toxicity, organism-based; details: salmonella enterica subsp. enterica serovar typhimurium, read-out: FC
Plasmodium falciparum [27] = test: Antiplasmodial activity against chloroquine-sensitive Plasmodium falciparum 3D7 by [3H]-hypoxanthine incorporation assay; assay type: functional, organism-based; outline: as §1
[28] = Genotoxicity in Salmonella typhimurium TA1535 harboring pSK1002 assessed as umu gene induction at 0.004 mg/ml in presence of Sprague-Dawley rat liver S9 fraction after by SOS/umu assay relative to control; assay type: toxicity, organism-based; details: salmonella enterica subsp. enterica serovar typhimurium, read-out: FC
[29] = Genotoxicity in Salmonella typhimurium TA1535 harboring pSK1002 assessed as umu gene induction at 0.008 mg/ml in presence of Sprague-Dawley rat liver S9 fraction after by SOS/umu assay relative to control; assay type: toxicity, organism-based; details: salmonella enterica subsp. enterica serovar typhimurium, read-out: FC
[30] = Plasmodium falciparum, FCR-3/Gambia, 3 h

Compound	viability at 0.063 mg/ml [1]	fold induction at 0.002 mg/ml [2]	viability at 0.001 mg/ml [3]	viability at 0.008 mg/ml [5]	fold induction at 0.016 mg/ml [6]	fold induction at 0.125 mg/ml [7]	viability at 0.004 mg/ml [8]	viability at 0.016 mg/ml [9]	fold induction at 0.063 mg/ml [10]	viability at 0.016 mg/ml [11]	viability at 0.125 mg/ml [12]	fold induction at 0.016 mg/ml [13]	fold induction at 0.063 mg/ml [14]	fold induction at 0.004 mg/ml [16]	viability at 0.002 mg/ml [18]	fold induction at 0.001 mg/ml [19]	fold induction at 0.031 mg/ml [20]	viability at 0.008 mg/ml [21]	viability at 0.063 mg/ml [22]	viability at 0.125 mg/ml [23]	other results
COc1ccccc1C1=CCN(CCC(O)c2ccc(F)cc2)CC1 (stereo not given)	101%	1.1	114%	111%	1.2	1	104%	106%	0.9	78.9%	107%	1	0.9	1.1	87.2%	1.2	1	88.3%	91%	88.5%	IC50 (Plasmodium falciparum [4]; [30]): 1320 nM; CC50 ([15]; HepG2A16 cells): 67000 nM; selectivity ratio [17]: 51; viability at 0.031 mg/ml [24]: 114%; fold induction at 0.008 mg/ml [25]: 1; fold induction at 0.002 mg/ml [26]: 1.1; IC50 (Plasmodium falciparum [27]; Plasmodium falciparum, 3D7): 2820 nM; fold induction at 0.004 mg/ml [28]: 1.1; fold induction at 0.008 mg/ml [29]: 1
OC(CCN1CCN(C(c2ccccc2)c2ccccc2)CC1)c1ccc(F)c(F)c1 (stereo not given)	28%	0.9	110%	105%	0.8	1.4	102%	36.7%	4	94.9%	24.1%	2	0.8	1	92.2%	0.6	0.8	101%	112%	117%	IC50 (Plasmodium falciparum [4]; [30]): 370 nM; CC50 ([15]; HepG2A16 cells): 54300 nM; selectivity ratio [17]: 147; viability at 0.031 mg/ml [24]: 20.7%; fold induction at 0.008 mg/ml [25]: 1.2; fold induction at 0.002 mg/ml [26]: 0.8; IC50 (Plasmodium falciparum [27]; Plasmodium falciparum, 3D7): 380 nM; fold induction at 0.004 mg/ml [28]: 0.9; fold induction at 0.008 mg/ml [29]: 0.8
N#Cc1ccc(N2CCC(NCCC(O)c3ccc(F)c4ccccc34)CC2)c(C(F)(F)F)c1 (stereo in doubt; 72)	54.7%	1.3	132%	32.9%	0.6	0.2	33.3%	28.3%	0.3	36.3%	62.4%	0.8	0.2	0.9	136%	0.8	0.6	52.9%	85.2%	91%	IC50 (Plasmodium falciparum [4]): 80 nM; CC50 [15]: 6220 nM; Ratio CC50/IC50 [17]: 78; viability at 0.031 mg/ml [24]: 30.2%; fold induction at 0.008 mg/ml [25]: 0.8; fold induction at 0.002 mg/ml [26]: 1; IC50 (Plasmodium falciparum [27]): 130 nM; fold induction at 0.004 mg/ml [28]: 0.7; fold induction at 0.008 mg/ml [29]: 1.3
OC(CCN1CCN(c2ccc(F)cc2)CC1)c1ccc(F)c2ccccc12 (stereo not given)	118%	0.7	111%	122%	0.9	0.7	87.9%	85.4%	0.5	72.4%	56.2%	0.7	0.5	0.8	100%	0.9	0.5	98.7%	112%	59.6%	IC50 (Plasmodium falciparum [4]; [30]): 4050 nM; CC50 ([15]; HepG2A16 cells): 29400 nM; selectivity ratio [17]: 7; viability at 0.031 mg/ml [24]: 87%; fold induction at 0.008 mg/ml [25]: 0.5; fold induction at 0.002 mg/ml [26]: 0.8; IC50 (Plasmodium falciparum [27]; Plasmodium falciparum, 3D7): 430 nM; fold induction at 0.004 mg/ml [28]: 0.8; fold induction at 0.008 mg/ml [29]: 0.7
Nc1ccc(N2CCC(NCCC(O)c3ccc(F)c4ccccc34)CC2)c(C(F)(F)F)c1 (stereo not given)	27.7%	0.7	101%	27.7%	1.4	0.4	38.7%	28.3%	0.6	32.4%	32.4%	0.8	0.4	0.8	116%	0.6	1	104%	55.7%	107%	IC50 (Plasmodium falciparum [4]; [30]): 80 nM; CC50 ([15]; HepG2A16 cells): 11000 nM; selectivity ratio [17]: 137; viability at 0.031 mg/ml [24]: 31.5%; fold induction at 0.008 mg/ml [25]: 1; fold induction at 0.002 mg/ml [26]: 1.4; IC50 (Plasmodium falciparum [27]; Plasmodium falciparum, 3D7): 140 nM; fold induction at 0.004 mg/ml [28]: 1.1; fold induction at 0.008 mg/ml [29]: 1.1
